Tests used:
[1] = target: T1, G-protein coupled receptor 183 (Homo sapiens, UniProt P32249); assay: Agonist activity at Go2-q-coupled EBI2 (unknown origin) expressed in COS7 cell membranes assessed as stimulation of [35S]GTPgammaS binding preincubated for 20 mins followed by [35S]GTPgammaS addition and measured after 1 hr by scintillation counting analysis; format: functional, Membrane
In short: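 [35S]GTPγS binding measured in membranes of COS7 cells transiently transfected with human, rat or mouse EBI2, with receptor coupled through Go2. Compounds tested as concentration-response series (log M plots) to give EC50 and % Emax for each species' receptor.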

[2] = Cmax in mouse at 20 mg/kg, sc; format: ADME, organism-based; design: route subcutaneous, dose 20 mg/kg; conditions: in vivo
[3] = Tmax in mouse at 20 mg/kg, sc; format: ADME, organism-based; conditions: in vivo
[4] = target: T1, G-protein coupled receptor 183; assay: Agonist activity at Go2-q-coupled human EBI2 expressed in COS7 cell membranes assessed as stimulation of [35S]GTPgammaS binding preincubated for 20 mins followed by [35S]GTPgammaS addition and measured after 1 hr by scintillation counting analysis; format: functional, Membrane
In short: (§1)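 [35S]GTPγS binding measured on COS7 cells transiently transfected with human, rat or mouse EBI2, using a Gαo2 chimera set-up. Concentration-response testing ran up to a top concentration of 1. EC50 and % Emax were taken from the curves, with Emax referenced to 7α,25-OHC.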

[5] = target: G-protein coupled receptor 183 (Rattus norvegicus, UniProt D4A7K7); assay: Agonist activity at Go2-q-coupled rat EBI2 expressed in COS7 cell membranes assessed as stimulation of [35S]GTPgammaS binding preincubated for 20 mins followed by [35S]GTPgammaS addition and measured after 1 hr by scintillation counting analysis; design: species or system Membrane; in short: as §1
Chain of G-protein coupled receptor 183 (Rattus norvegicus, UniProt D4A7K7) (D4A7K7 whole entry): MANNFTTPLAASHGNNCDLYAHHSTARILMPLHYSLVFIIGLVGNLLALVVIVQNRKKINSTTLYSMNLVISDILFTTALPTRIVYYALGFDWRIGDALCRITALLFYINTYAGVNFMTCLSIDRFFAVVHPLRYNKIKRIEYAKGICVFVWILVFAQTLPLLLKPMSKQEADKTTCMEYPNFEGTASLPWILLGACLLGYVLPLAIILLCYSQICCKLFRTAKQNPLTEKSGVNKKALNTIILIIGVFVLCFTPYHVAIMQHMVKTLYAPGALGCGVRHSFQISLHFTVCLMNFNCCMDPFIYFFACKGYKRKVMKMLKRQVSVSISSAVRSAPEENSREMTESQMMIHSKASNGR

[6] = target: G-protein coupled receptor 183 (Mus musculus, UniProt Q3U6B2); assay: Agonist activity at Go2-q-coupled mouse EBI2 expressed in COS7 cell membranes assessed as stimulation of [35S]GTPgammaS binding preincubated for 20 mins followed by [35S]GTPgammaS addition and measured after 1 hr by scintillation counting analysis; format: functional, Membrane; in short: as §1
Chain of G-protein coupled receptor 183 (Mus musculus, UniProt Q3U6B2) (Q3U6B2 whole entry): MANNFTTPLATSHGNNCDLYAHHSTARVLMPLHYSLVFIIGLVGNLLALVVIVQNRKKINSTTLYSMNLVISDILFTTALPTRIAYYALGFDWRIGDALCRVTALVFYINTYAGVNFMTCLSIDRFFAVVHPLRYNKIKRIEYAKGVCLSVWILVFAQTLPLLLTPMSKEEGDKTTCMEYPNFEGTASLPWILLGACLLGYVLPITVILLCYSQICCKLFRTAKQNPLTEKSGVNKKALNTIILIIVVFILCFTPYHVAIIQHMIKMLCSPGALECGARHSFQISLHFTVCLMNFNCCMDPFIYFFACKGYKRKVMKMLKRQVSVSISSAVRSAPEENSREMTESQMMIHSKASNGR

[7] = target: T1, G-protein coupled receptor 183; assay: Agonist activity at Go2-q-coupled human EBI2 expressed in COS7 cell membranes assessed as stimulation of [35S]GTPgammaS binding at 1 uM preincubated for 20 mins followed by [35S]GTPgammaS addition and measured after 1 hr by scintillation counting analysis relative to control; format: functional; conditions: Membrane, filed as agonist, time 80.0 min; in short: as §1
[8] = target: G-protein coupled receptor 183 (Rattus norvegicus) (UniProt D4A7K7); assay: Agonist activity at Go2-q-coupled rat EBI2 expressed in COS7 cell membranes assessed as stimulation of [35S]GTPgammaS binding at 1 uM preincubated for 20 mins followed by [35S]GTPgammaS addition and measured after 1 hr by scintillation counting analysis relative to control; conditions: Membrane, filed as agonist, time 80.0 min; in short: as §1
Chain of G-protein coupled receptor 183 (Rattus norvegicus) (D4A7K7 whole entry): as the sequence (D4A7K7 whole entry) above

[9] = target: G-protein coupled receptor 183 (Mus musculus) (UniProt Q3U6B2); assay: Agonist activity at Go2-q-coupled mouse EBI2 expressed in COS7 cell membranes assessed as stimulation of [35S]GTPgammaS binding at 1 uM preincubated for 20 mins followed by [35S]GTPgammaS addition and measured after 1 hr by scintillation counting analysis relative to control; format: functional; conditions: Membrane, filed as agonist, time 80.0 min; in short: as §1
Chain of G-protein coupled receptor 183 (Mus musculus) (Q3U6B2 whole entry): as the sequence (Q3U6B2 whole entry) above

[10] = Metabolic stability in mouse liver microsomes assessed as half life; format: ADME, Microsome
[11] = Metabolic stability in rat liver microsomes assessed as half life; format: ADME, Microsome
[12] = Metabolic stability in human liver microsomes assessed as half life; format: ADME, Microsome
[13] = Cmax in mouse at 20 mg/kg, ip; format: ADME, organism-based; design: route intraperitoneal, dose 20 mg/kg; conditions: in vivo
[14] = Tmax in mouse at 20 mg/kg, ip; format: ADME, organism-based; conditions: in vivo
[15] = AUClast in mouse at 20 mg/kg, ip; format: ADME, organism-based; design: route intraperitoneal, time 0 - last, dose 20 mg/kg; conditions: in vivo
[16] = Terminal half life in mouse at 20 mg/kg, ip; format: ADME, organism-based; conditions: in vivo, read-out: beta t1/2 (converted)
[17] = AUClast in mouse at 20 mg/kg, sc; format: ADME, organism-based; design: time 0 - last, route subcutaneous, dose 20 mg/kg; conditions: in vivo
[18] = Terminal half life in mouse at 20 mg/kg, sc; format: ADME, organism-based; conditions: in vivo, read-out: beta t1/2 (converted)
[19] = Elimination half-life in po dosed mouse; format: ADME, organism-based; conditions: in vivo, read-out: beta t1/2 (converted)

T1 sequence (P32249 whole entry): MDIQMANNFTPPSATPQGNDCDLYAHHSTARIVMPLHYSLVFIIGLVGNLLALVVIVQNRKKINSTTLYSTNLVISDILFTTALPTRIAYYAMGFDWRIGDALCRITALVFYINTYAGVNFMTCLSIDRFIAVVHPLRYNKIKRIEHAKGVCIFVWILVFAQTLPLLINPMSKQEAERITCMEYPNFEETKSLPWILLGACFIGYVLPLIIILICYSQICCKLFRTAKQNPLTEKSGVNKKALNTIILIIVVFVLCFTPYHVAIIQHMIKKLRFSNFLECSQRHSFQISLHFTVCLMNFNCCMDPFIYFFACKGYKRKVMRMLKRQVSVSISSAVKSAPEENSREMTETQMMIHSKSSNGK

EC50 [4]	EC50 [5]	EC50 [6]	Emax [7]	Emax [8]	Emax [9]	Compound	EC50 [1]	half-life [10]	half-life [11]	half-life [12]	further results
–	–	–	–	–	–	CC(CO)CCC[C@@H](C)[C@H]1CC[C@H]2[C@H]3C(CC[C@]12C)[C@@]1(C)CC[C@H](O)CC1=C[C@@H]3O (single isomer, unassigned)	51 nM	–	–	–	–
4.1 nM	14.4 nM	14.4 nM	100%	88%	60%	C[C@H](CCCC(C)(C)O)[C@H]1CC[C@H]2[C@H]3[C@H](CC[C@]12C)[C@@]1(C)CC[C@H](O)CC1=C[C@@]3(O)C(F)(F)F	–	–	–	–	–
–	–	–	–	–	–	C[C@H](CCCC(C)(C)O)[C@H]1CC[C@H]2[C@@H]3[C@@H](O)C=C4C[C@@H](O)CC[C@]4(C)[C@H]3CC[C@]12C	2.1 nM	–	–	–	–
0.102 nM	1.08 nM	1.64 nM	122%	116%	136%	C[C@H](CCCC(C)(C)O)[C@H]1CC[C@H]2[C@H]3[C@H](CC[C@]12C)[C@@]1(C)CC[C@H](O)CC1=C[C@]3(O)C(F)(F)F	–	> 180 min	31 min	131 min	half-life [19]: 600 min
–	–	–	–	–	–	CC(CO)CCC[C@@H](C)[C@H]1CC[C@H]2[C@H]3C(CC[C@]12C)[C@@]1(C)CC[C@H](O)CC1=C[C@H]3O (single isomer, unassigned)	1.3 nM	–	–	–	–

Compound	EC50 [4]	EC50 [5]	EC50 [6]	Emax [7]	Emax [8]	Emax [9]	EC50 [1]	half-life [10]	half-life [11]	half-life [12]	further results
C[C@H](CCCC(C)(C)O)[C@H]1CC[C@H]2[C@@H]3[C@H](O)C=C4C[C@@H](O)CC[C@]4(C)[C@H]3CC[C@]12C	0.032 nM	1.31 nM	0.702 nM	100%	100%	100%	0.14 nM	11 min	15 min	30 min	Cmax [2]: 4340 ng/mL; Tmax [3]: 19.8 min; Cmax [13]: 4460 ng/mL; Tmax [14]: 15 min; AUC(0-t) [15]: 2940 ng·h/mL; half-life [16]: 24 min; AUC(0-t) [17]: 3140 ng·h/mL; half-life [18]: 30 min
